One data set relates to COLO 205. The data set is described as follows: Antiproliferative activity against Rb-positive human COLO205 cells assessed as incorporation of [14C]thymidine into DNA after 72 hrs by beta-plate counting analysis.
The test system of a further data set is MOLM-13. As to the kind of experiment: Antiproliferative activity against human MOLM13 cells harboring FLT3 ITD mutant assessed as incorporation of [3H]thymidine into DNA after 72 hrs by beta-plate counting analysis. The data set is classed as functional, cell-based.
In data set [1] the target is Cyclin-dependent kinase 1/cyclin B1 (Homo sapiens, UniProt P06493). As to the kind of experiment: Inhibition of CDK1/cyclin B (unknown origin) using histone H1 as substrate after 60 mins by scintillation counting analysis in presence of [r-33P]ATP. Type of data set: protein-complex assay.
Chain of Cyclin-dependent kinase 1/cyclin B1 (P06493 whole entry): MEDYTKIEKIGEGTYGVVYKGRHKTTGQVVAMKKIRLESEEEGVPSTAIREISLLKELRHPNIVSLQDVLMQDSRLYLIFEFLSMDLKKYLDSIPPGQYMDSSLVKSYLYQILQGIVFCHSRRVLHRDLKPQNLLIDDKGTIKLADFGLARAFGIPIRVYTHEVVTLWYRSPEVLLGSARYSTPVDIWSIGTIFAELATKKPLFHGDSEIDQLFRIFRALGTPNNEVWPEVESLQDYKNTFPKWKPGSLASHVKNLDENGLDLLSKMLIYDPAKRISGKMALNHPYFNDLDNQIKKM
Chain of Cyclin-dependent kinase 1/cyclin B1 (P14635 whole entry, further chain): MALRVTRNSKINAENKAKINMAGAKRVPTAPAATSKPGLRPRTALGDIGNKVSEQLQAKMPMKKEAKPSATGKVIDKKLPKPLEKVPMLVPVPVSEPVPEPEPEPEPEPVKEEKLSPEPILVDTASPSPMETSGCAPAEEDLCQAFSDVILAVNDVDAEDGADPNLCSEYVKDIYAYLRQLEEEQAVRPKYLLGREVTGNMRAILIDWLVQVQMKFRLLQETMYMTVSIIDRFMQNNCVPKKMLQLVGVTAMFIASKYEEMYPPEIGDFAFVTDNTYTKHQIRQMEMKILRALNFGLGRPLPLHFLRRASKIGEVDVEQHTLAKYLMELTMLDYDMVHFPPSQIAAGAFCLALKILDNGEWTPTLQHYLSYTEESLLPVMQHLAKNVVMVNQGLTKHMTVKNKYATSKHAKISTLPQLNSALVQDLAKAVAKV
For data set [2], the target named is T1, Receptor-type tyrosine-protein kinase FLT3 (Homo sapiens, UniProt P36888).
T1 sequence (P36888 whole entry): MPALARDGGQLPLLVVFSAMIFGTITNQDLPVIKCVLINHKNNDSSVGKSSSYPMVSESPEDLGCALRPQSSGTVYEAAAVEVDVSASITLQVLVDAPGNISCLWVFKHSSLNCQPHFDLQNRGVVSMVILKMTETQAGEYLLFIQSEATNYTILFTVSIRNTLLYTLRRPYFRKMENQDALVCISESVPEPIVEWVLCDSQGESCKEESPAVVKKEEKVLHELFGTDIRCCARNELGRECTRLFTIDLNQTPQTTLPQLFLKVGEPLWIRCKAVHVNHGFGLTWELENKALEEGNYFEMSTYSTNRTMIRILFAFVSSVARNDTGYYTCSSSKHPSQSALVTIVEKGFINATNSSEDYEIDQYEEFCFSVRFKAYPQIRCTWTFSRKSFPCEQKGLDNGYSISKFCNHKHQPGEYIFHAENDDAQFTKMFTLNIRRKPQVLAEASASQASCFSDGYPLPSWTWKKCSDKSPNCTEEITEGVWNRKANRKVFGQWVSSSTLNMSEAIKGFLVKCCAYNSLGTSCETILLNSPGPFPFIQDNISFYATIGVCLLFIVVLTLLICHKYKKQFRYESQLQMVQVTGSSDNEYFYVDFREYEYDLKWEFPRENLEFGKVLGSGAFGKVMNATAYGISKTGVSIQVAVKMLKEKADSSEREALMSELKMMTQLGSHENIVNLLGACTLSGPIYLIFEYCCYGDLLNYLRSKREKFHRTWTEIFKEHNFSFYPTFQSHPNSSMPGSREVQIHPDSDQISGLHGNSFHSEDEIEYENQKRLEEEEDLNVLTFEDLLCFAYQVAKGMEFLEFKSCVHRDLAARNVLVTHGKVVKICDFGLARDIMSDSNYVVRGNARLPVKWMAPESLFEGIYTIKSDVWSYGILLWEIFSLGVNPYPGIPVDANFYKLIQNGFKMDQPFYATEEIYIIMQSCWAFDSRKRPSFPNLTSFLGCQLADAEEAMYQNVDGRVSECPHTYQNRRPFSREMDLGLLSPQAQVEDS
The data set is described as follows: Inhibition of GST-fused human FLT3 cytoplasmic domain (amino acids 564 to 993) using Ulight-JAK1 as substrate after 1 hr by TR-FRET assay. (In TR-FRET formats the signal depends on donor and acceptor labels being close together.)

For the next data set, the target named is CYP3A4 (Homo sapiens, UniProt P08684). As to the kind of experiment: Inhibition of CYP3A4 (unknown origin) at 3 uM. The data set is classed as ADME.
Chain of CYP3A4 (P08684 whole entry): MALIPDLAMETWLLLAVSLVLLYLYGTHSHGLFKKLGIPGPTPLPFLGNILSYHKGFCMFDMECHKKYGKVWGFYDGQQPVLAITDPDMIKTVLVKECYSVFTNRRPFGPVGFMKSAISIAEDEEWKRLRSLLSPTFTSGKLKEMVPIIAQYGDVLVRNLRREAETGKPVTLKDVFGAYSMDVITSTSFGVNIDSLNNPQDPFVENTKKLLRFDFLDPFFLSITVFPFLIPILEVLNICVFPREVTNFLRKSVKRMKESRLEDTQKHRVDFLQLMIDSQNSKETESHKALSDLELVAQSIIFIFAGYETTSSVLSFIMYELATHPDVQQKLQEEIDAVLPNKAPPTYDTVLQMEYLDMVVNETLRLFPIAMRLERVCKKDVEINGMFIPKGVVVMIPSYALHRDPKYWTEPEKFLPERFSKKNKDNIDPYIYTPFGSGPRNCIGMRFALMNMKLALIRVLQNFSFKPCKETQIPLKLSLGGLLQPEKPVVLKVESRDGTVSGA
Data set [3] has as its target Cyclin-dependent kinase 4/cyclin D1 (Homo sapiens, UniProt P11802). As to the kind of experiment: Inhibition of CDK4/cyclin D1 (unknown origin) using Rb as substrate after 60 mins by scintillation counting analysis in presence of [r-33P]ATP. The data set is classed as protein-complex assay.
Data set [4] can be described thus: Antiproliferative activity against Rb-negative human MDA-MB-436 cells assessed as incorporation of [3H]thymidine into DNA after 72 hrs by beta-plate counting analysis. The data set is classed as functional.
Another data set addresses Cytochrome P450 3A4 (Homo sapiens, UniProt P08684). As to the kind of experiment: Inhibition of CYP3A4 (unknown origin). The data set is classed as ADME.
A short description of data set [5]: Oral bioavailability in rat. Type of data set: ADME, organism-based. As to conditions: in vivo. In short, it runs like this:
(§1)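 Intravenous and oral (gavage, solution) PK in rat, dog and cynomolgus monkey. The rat vehicle for both routes was water/acetate/tween at pH 4, 96/3/1 (v/v/v). Dog and monkey iv doses used 40% PG aqueous solution at pH 2, and their oral doses used 20% captisol aqueous solution.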

Data set [6] can be described thus: Clearance in iv dosed rat. Type of data set: ADME, organism-based. As to conditions: in vivo. A digest of the protocol:
as §1

The source of these data is ChEMBL document CHEMBL3232894, “Discovery of AMG 925, a FLT3 and CDK4 dual kinase inhibitor with preferential affinity for the activated state of FLT3” (J Med Chem, 2014).

The structures appear in SMILES notation. pIC50: −log10 of the molar value. A value given as a limit tells only on which side of the number the result lay.

Chain of Cytochrome P450 3A4 (P08684 whole entry): as above
Chain of Cyclin-dependent kinase 4/cyclin D1 (P11802 whole entry): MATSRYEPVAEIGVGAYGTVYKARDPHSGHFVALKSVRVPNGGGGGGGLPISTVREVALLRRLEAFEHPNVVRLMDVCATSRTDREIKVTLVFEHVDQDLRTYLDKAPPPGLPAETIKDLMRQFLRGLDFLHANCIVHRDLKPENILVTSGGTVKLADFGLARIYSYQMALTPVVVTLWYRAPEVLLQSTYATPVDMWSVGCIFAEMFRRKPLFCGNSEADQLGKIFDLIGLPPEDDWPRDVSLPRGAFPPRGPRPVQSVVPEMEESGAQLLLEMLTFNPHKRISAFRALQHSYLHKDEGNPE
Chain of Cyclin-dependent kinase 4/cyclin D1 (P24385 whole entry, further chain): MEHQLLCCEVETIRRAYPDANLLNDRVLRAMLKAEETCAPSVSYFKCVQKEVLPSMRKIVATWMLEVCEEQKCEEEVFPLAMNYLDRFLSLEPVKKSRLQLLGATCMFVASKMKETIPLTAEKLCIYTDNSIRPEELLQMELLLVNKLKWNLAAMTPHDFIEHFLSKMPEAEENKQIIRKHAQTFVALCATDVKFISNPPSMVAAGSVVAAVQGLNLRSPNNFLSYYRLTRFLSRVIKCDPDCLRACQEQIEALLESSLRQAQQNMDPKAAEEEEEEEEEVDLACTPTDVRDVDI

In general, pIC50 refers to the negative decadic logarithm of the IC50, by convention in mol/L. Broadly, the inhibition is the relative decrease from the control value, in per cent. A lower inhibition goes with a response near the control. Turning to `O[C@H]1CC[C@H](n2c3cnccc3c3cnc(Nc4ccc(N5CCNCC5)cn4)nc32)CC1`, the pIC50 with COLO 205 was 7.18; in the data set with MOLM-13 it was 7.60; in data set [1], 5.47; in data set [2], 8.30; in data set [3], 8.52; in data set [4], 5.58. For the same compound, on CYP3A4, testing at 3 µM gave an inhibition of 70%.

`C[C@H]1CC[C@H](n2c3cnccc3c3cnc(Nc4ccc(N5CCNCC5)cn4)nc32)CC1`: the pIC50 in the data set with COLO 205 was 7.70; in the data set on MOLM-13, 7.89; in data set [1] it was 5.58; in data set [2], 8.70; at Cytochrome P450 3A4, below 5.00; in [3], 8.15. For the same compound, the negative logarithm of the IC50 (pIC50) in data set [4] is 5.92. On CYP3A4, this compound gave an inhibition at 3 µM of 20%.

For `C[C@H]1CC[C@H](n2c3cnccc3c3cnc(Nc4ccc(N5CCNCC5)nc4)nc32)CC1`, the pIC50 was 8.15 in the data set with COLO 205; 8.30 with MOLM-13; 7.62 in data set [1]; 9.52 in data set [2]; 8.52 in data set [3]; 7.42 in data set [4].

One may read the bioavailability as the share of a dose that reaches the circulation, judged against a reference dose that is usually intravenous. Low readings indicate poor availability, high ones good availability. The term clearance denotes the volume of plasma or blood freed of the substance per unit of time. The low end stands for inefficient removal, the high end for efficient removal. With `CN(C)C1CCN(c2ccc(Nc3ncc4c5ccncc5n([C@H]5CC[C@H](C)CC5)c4n3)nc2)CC1`, the bioavailability in data set [5] was 44%. The compound further gave a clearance in data set [6] of 35 mL/min/kg. Also, the pIC50 with COLO 205 was 8.00; in the data set on MOLM-13 it was 8.00; in data set [1], 5.48; in data set [2], 8.70; in data set [3], 8.70; in data set [4] it was 5.90.

`C[C@H]1CC[C@H](n2c3cnccc3c3cnc(Nc4ccc(N5CCC(N)CC5)cn4)nc32)CC1`: the negative logarithm of the IC50 (pIC50) in the data set with COLO 205 was 8.30; with MOLM-13, 8.10; in data set [1], 6.39; in data set [2] it was 9.00; in data set [3], 8.70; in [4], 5.92.

On to `N#Cc1nccc2c3cnc(Nc4ccc(N5CCNCC5)cn4)nc3n(C3CCCC3)c12`, for which the pIC50 is 6.46 with COLO 205; 7.21 in the data set with MOLM-13; 4.52 in [1]; 7.34 in [2]; 7.57 in data set [3]; 5.86 in data set [4].

As to `Fc1nccc2c3cnc(Nc4ccc(N5CCNCC5)cn4)nc3n(C3CCCC3)c12`, in data set [6], the clearance was 35 mL/min/kg. Also, the pIC50 in the data set on COLO 205 is 7.28; in the data set with MOLM-13, 7.68; in [1], 5.12; in data set [2], 7.96; against Cytochrome P450 3A4, below 5.00; in data set [3], 8.52. Also, in data set [4], the pIC50 was 5.58. On CYP3A4, the inhibition at 3 µM is below 10%.

Turning to `Cc1nccc2c3cnc(Nc4ccc(N5CCNCC5)cn4)nc3n(C3CCCC3)c12`, the pIC50 with COLO 205 was 6.55; with MOLM-13 it was 8.30; in data set [1], 5.65; in data set [2], 7.66; on Cytochrome P450 3A4, below 5.00; in [3] it was 7.70. In data set [4], the pIC50 was 5.47. Besides, the inhibition at 3 µM against CYP3A4 was below 10%.

`c1cc2c3cnc(Nc4ccc(N5CCNCC5)cn4)nc3n(C3CCCC3)c2nn1`: the clearance in data set [6] was 93.3 mL/min/kg. The pIC50 in the data set with COLO 205 is 7.29; in data set [1], 5.32; in [2], 7.02; against Cytochrome P450 3A4, below 5.00; in [3], 7.29; in data set [4], 5.15. For the same compound, the inhibition at 3 µM against CYP3A4 was below 10%.

`CC1CCC(n2c3cnccc3c3cnc(Nc4ccc(N5CCNCC5)cn4)nc32)CC1` (mixture of isomers): the pIC50 is 7.26 in the data set on COLO 205; 5.28 in data set [1]; 8.70 in [2]; 9.00 in data set [3]; 5.99 in data set [4]. The compound further had an inhibition at 3 µM against CYP3A4 of 46%.

With `C[C@H]1CC[C@H](n2c3cnccc3c3cnc(Nc4ccc(N5CCNCC5)nn4)nc32)CC1`, the bioavailability in [5] is 11%. Moreover, the clearance in [6] was 5.83 mL/min/kg. Further, the negative-log IC50 (pIC50) in the data set on COLO 205 was 7.66; with MOLM-13, 7.89; in data set [1], 5.82; in data set [2], 8.22; in data set [3], 8.70; in [4], 6.00.

As to `COc1nc(Nc2ncc3c4ccncc4n([C@H]4CC[C@H](C)CC4)c3n2)ccc1N1CCC2(CCC(=O)N2)CC1`, in data set [5], the bioavailability came to 65%. In addition, the clearance in data set [6] is 15.2 mL/min/kg. Further, the negative logarithm of the IC50 (pIC50) in the data set on COLO 205 is 7.36; in the data set on MOLM-13, 8.40; in data set [1], 5.97; in data set [2] it was 9.22; in data set [3], 7.89; in data set [4] it was 5.12.

In the case of `O=c1[nH]ccc2c3cnc(Nc4ccc(N5CCNCC5)cn4)nc3n(C3CCCC3)c12`, the pIC50 in the data set with COLO 205 was 6.92; in the data set on MOLM-13, 8.30; in [1] it was 5.00; in data set [2], 7.77; in data set [3] it was 8.30; in [4] it was 5.68. The inhibition at 3 µM on CYP3A4 is 18%.

Turning to `CC1(C)CCCC(n2c3cnccc3c3cnc(Nc4ccc(N5CCNCC5)cn4)nc32)C1` (stereo unspecified), the pIC50 was 7.48 in the data set on COLO 205; 8.00 in the data set on MOLM-13; 5.53 in data set [1]; 8.52 in [2]; 8.52 in data set [3]; 5.79 in [4]. Besides, testing at 3 µM against CYP3A4 gave an inhibition of 90%.

`C[C@@H](CO)n1c2cnccc2c2cnc(Nc3ccc(N4CCNCC4)cn3)nc21`: the pIC50 in the data set on COLO 205 is 5.91; in data set [1], 4.89; in data set [2], 7.37; against Cytochrome P450 3A4 it was below 5.00; in data set [3], 7.40; in data set [4], 4.52. In addition, 3 µM produced 17% inhibition against CYP3A4.

In turn, `c1cc2c3cnc(Nc4ccc(N5CCNCC5)cn4)nc3n(C3CCCC3)c2cn1` displayed a bioavailability in [5] of 9.4%. Further, in data set [6], the clearance is 16.3 mL/min/kg. Besides, the negative logarithm of the IC50 (pIC50) with COLO 205 is 7.60; in the data set with MOLM-13, 8.30; in [1], 5.52; in data set [2], 7.85; against Cytochrome P450 3A4, 6.26; in [3], 8.52. Moreover, the negative logarithm of the IC50 (pIC50) in data set [4] was 5.75. Further, 3 µM produced 90% inhibition against CYP3A4.

Turning to `c1cc2c3cnc(Nc4ccc(N5CCNCC5)cn4)nc3n(C3CCCCC3)c2cn1`, the pIC50 in the data set with COLO 205 was 7.49; in [1], 5.19; in data set [2] it was 8.70; in data set [3], 8.30; in [4] it was 6.27. This compound also showed an inhibition at 3 µM at CYP3A4 of 82%.

Turning to `CS(=O)(=O)CC1CCN(c2ccc(Nc3ncc4c5ccncc5n([C@H]5CC[C@H](C)CC5)c4n3)nn2)CC1`, the bioavailability in [5] was 23%. Moreover, the clearance in data set [6] was 3.33 mL/min/kg. For the same compound, the pIC50 is 7.72 with COLO 205; 7.52 in the data set on MOLM-13; 5.40 in [1]; 8.10 in data set [2]; 8.05 in data set [3]; 5.00 in data set [4].

On to `CC1(C)CCC(n2c3cnccc3c3cnc(Nc4ccc(N5CCNCC5)cn4)nc32)CC1`, for which the pIC50 in the data set with COLO 205 is 7.55; in the data set on MOLM-13, 7.46; in data set [1] it was 5.54; in data set [2], 7.77; on Cytochrome P450 3A4, 5.02; in [3] it was 9.00. The negative-log IC50 (pIC50) in data set [4] is 5.70. The compound further gave an inhibition at 3 µM on CYP3A4 of 51%.
